Data published in ChEMBL document CHEMBL1143843, “Antiviral and cellular metabolism interactions between Dexelvucitabine and lamivudine” (Antimicrob Agents Chemother, 2007).
Values belong to the compound of their own block, whether it stands above or below them. Activity calls are given as the source filed them. The calls are words filed in the database; no cut-off is given here.

Experiments:
[1] = tested on: Human immunodeficiency virus 1; assay: Antiviral activity against HIV1 LAI in human PBM cells; format: functional, organism-based; conditions: Human immunodeficiency virus 1, LAI, PBMC
How it was run: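 HIV-1 LAI added to PHA-stimulated (3-day) primary human PBM cells 1 h before drugs; medium with recombinant IL-2 (26.5 units/ml); drugs alone or combined at fixed ratios (10:1, 3:1, 25:1, 100:1); 5 days culture; supernatant virus pelleted by centrifugation, RT activity measured radiometrically; combination index with confidence intervals by computer algorithm.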

CCRF-CEM [2] = assay: Reduction in [3H]dexelvucitabine triphosphate in human CEM cells per 10^6 cells at 33.3 uM; format: functional
How it was run: (§1)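 CEM or PHA-stimulated primary human PBM cells (2 x 10^6 per point) given 10 µM [3H]DFC plus unlabeled 3TC at 1, 33.3 or 100 µM for 4 h, in triplicate; 60% methanol extracts resolved by ion-pairing reverse-phase C18 HPLC; metabolites (TP, DP-choline) quantified by scintillation counting as pmol/10^6 cells.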

CCRF-CEM [3] = assay: Reduction in [3H]dexelvucitabine triphosphate in human CEM cells per 10^6 cells at 100 uM; format: functional; how it was run: as §1
CCRF-CEM [4] = assay: (§2) Reduction in dexelvucitabine diphosphate choline level in human CEM cells at 1 uM; format: functional; set-up: scale not given: the % may be the effect or the level left; how it was run: as §1
CCRF-CEM [5] = assay: Reduction in dexelvucitabine diphosphate choline level in human CEM cells at 33.3 uM; format: functional; set-up: scale not given: the % may be the effect or the level left; how it was run: as §1
CCRF-CEM [6] = assay: Reduction in dexelvucitabine diphosphate choline level in human CEM cells at 100 uM; format: functional; set-up: scale not given: the % may be the effect or the level left; how it was run: as §1
PBMC [7] = assay: Reduction in dexelvucitabine diphosphate choline level in human PBMC at 33.3 uM; format: functional; set-up: scale not given: the % may be the effect or the level left; how it was run: as §1
PBMC [8] = assay: Reduction in dexelvucitabine diphosphate choline level in human PBMC at 100 uM; format: functional; set-up: scale not given: the % may be the effect or the level left; how it was run: as §1
CCRF-CEM [9] = assay: as §2; format: functional; set-up: scale not given: the % may be the effect or the level left; how it was run: as §1; remark: listed apart in the source
PBMC [10] = assay: Reduction in dexelvucitabine diphosphate choline level in human PBMC at 1 uM; format: functional; set-up: scale not given: the % may be the effect or the level left; how it was run: as §1
PBMC [11] = assay: Reduction in dexelvucitabine diphosphate choline level in PHA-stimulated human PBMC at 1 uM; format: functional, cell-based
How it was run: (§3)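 Competition assay in triplicate in CEM and PHA-stimulated PBM cells (2 x 10^6 per point). Cells received 10 µM [3H]3TC plus unlabeled DFC, or 10 µM [3H]DFC plus unlabeled 3TC, with the unlabeled drug at 1, 33.3 or 100 µM, for 4 h. After cold-PBS washes, 60% methanol extracts were separated by ion-pair reverse-phase HPLC. Labeled metabolites, including TP and DP-choline, were quantified by scintillation counting against radiolabel alone.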

CCRF-CEM [12] = assay: Reduction in [3H]dexelvucitabine triphosphate in human CEM cells at 1 uM; format: functional, cell-based; how it was run: as §3
CCRF-CEM [13] = assay: Drug level in human CEM cells per 10^6 cells at 10 uM after 4 hrs; format: ADME, cell-based
How it was run: (§4)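 CEM cells or PBM cells stimulated 3 days with PHA, 2 x 10^6 cells per time point, were given 10 µM [3H]DFC or [3H]3TC for 4 h. Cells were washed three times in cold PBS and counted, with viability checked by trypan blue. Metabolites were extracted overnight in 60% methanol and resolved by ion-pair C18 HPLC (ammonium acetate/TBAP pH 7.0, 0–50% methanol), then radioactivity was counted. LOD was about 0.01 pmol/10^6 cells.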

PBMC [14] = assay: Drug level in human PBMC per 10^6 cells at 10 uM after 4 hrs; format: ADME, cell-based; how it was run: as §4
CCRF-CEM [15] = assay: Reduction of Lamivudine triphosphate level at 100 uM in human CEM cells; format: functional; set-up: scale not given: the % may be the effect or the level left
How it was run: (§5)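 CEM or PHA-stimulated primary human PBM cells (2 x 10^6 per point) given 10 µM [3H]3TC plus unlabeled competitor at 1, 33.3 or 100 µM for 4 h, in triplicate; cells washed in cold PBS, extracted overnight in 60% methanol; metabolites separated by ion-pairing reverse-phase C18 HPLC (ammonium acetate/TBAP pH 7.0, methanol gradient); radioactivity counted; detection limit about 0.01 pmol/10^6 cells.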

PBMC [16] = assay: Reduction of Lamivudine triphosphate level at 100 uM in human PBMC; format: functional; set-up: scale not given: the % may be the effect or the level left; how it was run: as §5
CCRF-CEM [17] = assay: Reduction in Lamivudine metabolite level in human CEM cells at 1 uM; format: functional, cell-based; how it was run: as §3
CCRF-CEM [18] = assay: Reduction in Lamivudine metabolite level in human CEM cells at 33.3 uM; format: functional; set-up: scale not given: the % may be the effect or the level left; how it was run: as §5
CCRF-CEM [19] = assay: Reduction in Lamivudine metabolite level in human CEM cells at 100 uM; format: functional; set-up: scale not given: the % may be the effect or the level left; how it was run: as §5
CCRF-CEM [20] = assay: Reduction in Lamivudine diphosphate choline level in human CEM cells; format: functional, cell-based; how it was run: as §3

SMILES: Nc1ccn([C@@H]2CS[C@H](CO)O2)c(=O)n1 (single isomer, unassigned) [LAMIVUDINE]
EC50 [1]: 26 nM | EC90 [1]: 120 nM | Activity (CCRF-CEM [2]): 0.67 pmol | Activity (CCRF-CEM [3]): 0.41 pmol | Activity (CCRF-CEM [4]): 74% | Activity (CCRF-CEM [5]): 83% | Activity (CCRF-CEM [6]): 92% | Activity (PBMC [7]): 83% | Activity (PBMC [8]): 92% | Activity (CCRF-CEM [9]): 74% | Activity (PBMC [10]): 48% | Activity (PBMC [11]): Active | Activity (CCRF-CEM [12]): inactive

Drug uptake (CCRF-CEM [13]): 5.7 pmol | Drug uptake (PBMC [14]): 2.01 pmol
SMILES: Nc1ccn([C@@H]2CS[C@H](COP(=O)(O)OP(=O)(O)OP(=O)(O)O)O2)c(=O)n1 [LAMIVUDINE TRIPHOSPHATE]

SMILES: Nc1nc(=O)n([C@H]2C=C[C@@H](CO)O2)cc1F [DEXELVUCITABINE]
EC50 [1]: 75 nM | EC90 [1]: 230 nM | Activity (CCRF-CEM [15]): 25% | Activity (PBMC [16]): 46% | Activity (CCRF-CEM [17]): inactive | Activity (CCRF-CEM [18]): 10% | Activity (CCRF-CEM [19]): 13% | Activity (CCRF-CEM [20]): inactive
